Activity calls are given as the source filed them. The rule behind the calls is not given here.
Assays:
[1] = target: Protein kinase C alpha type (Mus musculus, UniProt P20444); test: Displacement of [3H]PDBu from mouse recombinant PKCalpha expressed in Escherichia coli
Method in brief: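 Recombinant full-length mouse PKCα, partially purified, is tested for competitive displacement of [3H]PDBu with phosphatidylserine (100 µg/mL), 4 mg/mL bovine IgG and 50 mM Tris-HCl pH 7.4. Incubation is 37 °C for 5 min, followed by polyethylene glycol precipitation on ice and scintillation counting of bound and free label. Ki is calculated by the lab's standard method, averaged over three independent experiments.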

[2] = target: T1, Protein kinase C delta type (Mus musculus, UniProt P28867); test: Displacement of [3H]PDBu from mouse wild type C1b domain of PKCdelta expressed in Escherichia coli
Method in brief: (§1)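 Competitive displacement of [3H]PDBu from GST-tagged C1 domains of PKCδ (expressed in E. coli, IPTG-induced, spin-purified, stored in 30% glycerol at -70 °C). 18 °C for 10 min, PEG precipitation on ice, scintillation counting of pellet and supernatant. Ki from the lab's standard method. Three independent experiments.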

[3] = target: Protein kinase C delta type (Mus musculus, UniProt P28867, Q257E); test: Displacement of [3H]PDBu from mouse PKCdelta C1b Q27E mutant expressed in Escherichia coli; method in brief: as §1
[4] = target: Protein kinase C delta type (Mus musculus) (UniProt P28867); test: Ratio of Ki for mouse PKCdelta C1b Q27E mutant to Ki for mouse wild type C1b domain of PKCdelta
[5] = target: T1, Protein kinase C delta type; test: Binding affinity to mouse PKC delta C1a Q27E mutant expressed in Escherichia coli; method in brief: as §1
[6] = target: T1, Protein kinase C delta type; test: Binding affinity to mouse wild-type PKCdelta C1a expressed in Escherichia coli; method in brief: as §1
[7] = target: Protein kinase C delta type (Mus musculus) (UniProt P28867); test: Effect on membrane translocation of wildype full length PKCdelta-GFP in CHOK1 cells at 20 uM within 5 mins; type: functional, cell-based; conditions: CHO-K1
Method in brief: (§2)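 CHO-K1 cells grown at 37 °C, 5% CO2 in F-12 with 10% FBS and penicillin/streptomycin, transfected with GFP-fused PKCδ (wild type or Q257E); imaged 24 h later. Live confocal time series (488 nm excitation, 522/32 emission) in a perfusion chamber at 37 °C after ligand addition (test compound 20 µM; PMA 1 µM). Plasma- and internal-membrane GFP redistribution assessed visually.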

[8] = target: Protein kinase C delta type (Mus musculus) (UniProt P28867); test: Effect on membrane translocation of PKCdelta-GFP Q257E mutant in CHOK1 cells at 20 uM after 1 hr; type: functional, cell-based; conditions: CHO-K1; method in brief: as §2

Chain of Protein kinase C delta type (Mus musculus, UniProt P28867, Q257E) (P28867 whole entry Q257E, the tested form may be a part): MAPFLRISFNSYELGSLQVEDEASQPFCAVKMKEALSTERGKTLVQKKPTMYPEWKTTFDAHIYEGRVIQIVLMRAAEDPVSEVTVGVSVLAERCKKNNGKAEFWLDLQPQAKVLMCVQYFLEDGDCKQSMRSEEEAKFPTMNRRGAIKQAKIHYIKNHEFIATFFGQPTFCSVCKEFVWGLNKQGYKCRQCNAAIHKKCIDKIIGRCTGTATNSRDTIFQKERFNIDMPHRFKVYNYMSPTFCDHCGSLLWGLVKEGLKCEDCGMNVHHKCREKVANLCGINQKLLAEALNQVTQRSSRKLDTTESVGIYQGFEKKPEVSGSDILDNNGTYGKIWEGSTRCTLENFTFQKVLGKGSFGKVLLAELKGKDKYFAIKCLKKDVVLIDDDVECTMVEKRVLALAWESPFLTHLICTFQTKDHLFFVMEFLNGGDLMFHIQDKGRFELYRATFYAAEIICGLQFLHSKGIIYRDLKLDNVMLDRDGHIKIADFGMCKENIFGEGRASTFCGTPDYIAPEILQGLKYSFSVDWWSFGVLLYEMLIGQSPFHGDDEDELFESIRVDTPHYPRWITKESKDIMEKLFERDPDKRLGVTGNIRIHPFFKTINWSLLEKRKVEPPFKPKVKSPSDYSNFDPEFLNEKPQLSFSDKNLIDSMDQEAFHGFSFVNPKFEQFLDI
T1 sequence (P28867 whole entry, the tested form may be a part): as the sequence (P28867 whole entry Q257E, the tested form may be a part) above, with E257Q counted along it
Chain of Protein kinase C delta type (Mus musculus) (P28867 whole entry, looked up, the tested form may be a part): as the sequence (P28867 whole entry Q257E, the tested form may be a part) above, with E257Q counted along it

Row | Compound | Ki [1] | Ki [2] | Ki [3] | Ratio Ki [4] | Ki [5] | Ki [6] | Activity [7] | Activity [8] | Kd [5] | Kd [6]
1 | CC(C)CC=C1OC(CO)(COC(=O)CC(CC(C)C)CC(C)C)OC1=O (centres undefined) | 5.78 nM |  |  |  |  |  |  |  |  | 
2 | CC(C)CC(=O)OCC1(CO)OC(=O)/C(=C\CC(CC(C)C)CC(C)C)O1 (centres undefined) | 19.8 nM | 2.82 nM | 3460 nM | 1230 |  |  |  |  |  | 
3 | CC(C)CC(C/C=C1/OC(CO)(COC(=O)C(C)(C)C)OC1=O)CC(C)C (centres undefined) |  | 0.82 nM | 2510 nM | 3070 | 1570 nM | 4.31 nM | Active | inactive |  | 
4 | CC(C)C/C=C1/OC(CO)(COC(=O)CC(CC(C)C)CC(C)C)OC1=O (centres undefined) |  | 0.9 nM | 1720 nM | 1910 |  |  |  |  |  | 
5 | CC(C)C/C=C1/CC(CO)(COC(=O)CC(CC(C)C)CC(C)C)OC1=O (centres undefined) | 3.07 nM | 2.13 nM | 73.7 nM | 35 |  |  |  |  |  | 
6 | CC(C)CC(C/C=C1/CC(CO)(COC(=O)C(C)(C)C)OC1=O)CC(C)C (centres undefined) | 2.9 nM | 1.15 nM | 44.8 nM | 39 | 476 nM | 1.21 nM |  |  |  | 
7 | CC(C)CC(CC=C1OC(CO)(COC(=O)C(C)(C)C)OC1=O)CC(C)C (centres undefined) | 6.41 nM |  |  |  |  |  |  |  |  | 
8 | CCCC(=O)O[C@@H]1[C@@H](C)[C@@]2(O)[C@@H](C=C(CO)C[C@]3(O)C(=O)C(C)=C[C@@H]23)[C@@H]2C(C)(C)[C@]12OC(=O)CCC |  | 0.33 nM | 6.2 nM |  |  |  |  |  | 383 nM | 2.04 nM
9 | CC(C)CC(=O)OCC1(CO)C/C(=C/CC(CC(C)C)CC(C)C)C(=O)O1 (centres undefined) | 3.49 nM | 0.96 nM | 53 nM | 55 |  |  |  |  |  | 

Source: ChEMBL document CHEMBL1146211, “Conformationally constrained analogues of diacylglycerol (DAG). 28. DAG-dioxolanones reveal a new additional interaction site in the C1b domain of PKC delta” (J Med Chem, 2007)
